The results in this text go back to ChEMBL document CHEMBL4715737, “New 1,3-thiazole derivatives and their biological and ultrastructural effects on Trypanosoma cruzi” (Eur J Med Chem, 2016).

For data set [1], the system named is Trypanosoma cruzi. The experiment in a line: Antiparasitic activity against Trypanosoma cruzi Y strain trypomastigotes assessed as reduction in parasite viability after 24 hrs by Neubauer chamber counting method. It counts as functional, organism-based. Put shortly:
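Y strain trypomastigotes collected from Vero cell supernatant, plated at 4 × 10^5 per well, treated in triplicate for 24 h at 37 °C, 5% CO2; benznidazole positive control. Motile (viable) parasites counted in Neubauer chamber, untreated wells = 100%. IC50 by nonlinear regression from at least seven concentrations.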

Data set [2] concerns the target Cruzipain (Trypanosoma cruzi) (UniProt P25779). The experiment in a line: Inhibition of recombinant Trypanosoma cruzi cruzain at 300 uM using Z-FR-AMC as substrate and measured at 12 sec interval for 5 mins by fluorimetric analysis relative to control. In outline:
(§1)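 Cruzain (1 nM) in 0.1 M sodium acetate pH 5.5, 0.01% Triton X-100, 1 mM β-mercaptoethanol, substrate Z-FR-AMC, no pre-incubation. Fluorescence read at 25 °C every 12 s for 5 min; rates from initial velocities versus DMSO control. Screened at 300, 200 or 100 (solubility-limited). Where inhibition exceeded 80%, IC50 came from seven concentrations by four-parameter variable-slope regression. At least two independent experiments, each in triplicate.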

Data set [3] in a line: Selectivity index, ratio of >90% maximum non-toxic concentration for BALB/c mouse splenocyte to IC50 for Trypanosoma cruzi Y strain trypomastigotes. The data set is classed as toxicity. The conditions noted are these: splenocytes, read-out: Selectivity Index. In outline:
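SI computed as highest non-toxic splenocyte concentration (>90% 3H-thymidine incorporation, 24 h) divided by trypomastigote IC50 (24 h, Neubauer motility count).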

Data set [4] in a line: Cytotoxicity against BALB/c mouse splenocyte incubated for 24 hrs by [3H]-thymidine incorporation based counter beta irradiation method. The data set is classed as cell-based. As to conditions: splenocytes. Put shortly:
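BALB/c splenocytes, 5 × 10^6 cells/well in RPMI-1640 + 10% inactivated FBS. Compounds from 10 mg/mL DMSO stock, serially diluted to […] (units as printed), in triplicate. Saponin 0.1 mg/mL positive control; medium + DMSO negative (=100%). 3H-thymidine 1.0 added, 24 h at 37 °C, 5% CO2, beta counting; highest concentration giving >90% incorporation taken as non-toxic.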
Background: Uptake of a labelled nucleoside into DNA is a usual measure of proliferation.

The target of the next data set is Cruzipain (Trypanosoma cruzi, UniProt P25779). The experiment in a line: Inhibition of recombinant Trypanosoma cruzi cruzain using Z-FR-AMC as substrate and measured at 12 sec interval for 5 mins by fluorimetric analysis. In outline:
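Cruzain (1 nM) in 0.1 M sodium acetate pH 5.5, 0.01% Triton X-100, 1 mM β-mercaptoethanol, substrate Z-FR-AMC, no pre-incubation. Fluorescence read at 25 °C every 12 s for 5 min; rates from initial velocities versus DMSO control. Screened at 300, 200 or 100 (solubility-limited). At least two independent experiments, each in triplicate.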

In data set [5] the test system is Trypanosoma cruzi. The experiment in a line: Induction of morphological changes in Trypanosoma cruzi trypomastigotes assessed as membrane projections at 3.4 uM after 24 hrs by TEM analysis. The data set is classed as functional, organism-based. Put shortly:
(§2)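 Trypomastigotes cultured 24 h in RPMI 1640 pH 7.5 with 20 mM HEPES, 10% FBS, penicillin/streptomycin plus compound at 3.4 and 6.8. Parasites washed in PBS and fixed in 2.5% glutaraldehyde/4% formaldehyde in 0.1 M cacodylate pH 6.8, then postfixed in 2% OsO4. SEM samples were ethanol-dehydrated, critical-point dried and gold-coated. TEM samples were acetone-dehydrated, epon-embedded and stained with uranyl acetate/lead citrate. Untreated controls were included.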

Data set [6] relates to Trypanosoma cruzi. The experiment in a line: Induction of morphological changes in Trypanosoma cruzi trypomastigotes assessed as mitochondrial swelling at 3.4 to 6.8 uM after 24 hrs by TEM analysis. It counts as functional, organism-based. As to conditions: dose 3.4-6.8 µM. In outline: as §2
Data set [7] deals with Trypanosoma cruzi. The experiment in a line: Induction of morphological changes in Trypanosoma cruzi trypomastigotes assessed as contortion of parasite body with presence of blebs in flagellum and parasite body at 3.4 uM after 24 hrs by SEM analysis. It counts as functional, organism-based. In outline: as §2
The subject of data set [8] is Trypanosoma cruzi. The experiment in a line: Induction of morphological changes in Trypanosoma cruzi trypomastigotes assessed as cytoplasmic vacuolization at 6.8 uM after 24 hrs by TEM analysis. The data set is classed as functional, organism-based. In outline: as §2
Data set [9] concerns Trypanosoma cruzi. The experiment in a line: Induction of morphological changes in Trypanosoma cruzi trypomastigotes assessed as alteration in reservosomes at 3.4 to 6.8 uM after 24 hrs by TEM analysis. The data set is classed as functional, organism-based. As to conditions: dose 3.4-6.8 µM. Put shortly:
as §2

Data set [10] concerns Trypanosoma cruzi. The experiment in a line: Induction of morphological changes in Trypanosoma cruzi trypomastigotes assessed as contortion of parasite body and alteration in morphology and size of flagellum at 6.8 uM after 24 hrs by SEM analysis. The data set is classed as functional, organism-based. Put shortly:
as §2

Data set [11] concerns Trypanosoma cruzi. The experiment in a line: Induction of morphological changes in Trypanosoma cruzi trypomastigotes assessed as formation of membrane blebs at 3.4 to 6.8 uM after 24 hrs by TEM analysis. The data set is classed as functional, organism-based. As to conditions: dose 3.4-6.8 µM. In outline:
as §2

For data set [12], the system named is Trypanosoma cruzi. The experiment in a line: Induction of morphological changes in Trypanosoma cruzi trypomastigotes assessed as abnormal chromatin condensation at 3.4 to 6.8 uM after 24 hrs by TEM analysis. The conditions noted are these: dose 3.4-6.8 µM. It counts as functional, organism-based. Put shortly: as §2
The test system of data set [13] is Trypanosoma cruzi. The experiment in a line: Induction of cytoplasmic vacuolization, irreversible lesions and changes in parasitic morphology in Trypanosoma cruzi trypomastigotes after 24 hrs by TEM analysis. As to conditions: dose 3.4-6.8 µM. The data set is classed as functional. Put shortly: as §2
For data set [14], the target named is Cruzipain (Trypanosoma cruzi) (UniProt P25779). The experiment in a line: Inhibition of recombinant Trypanosoma cruzi cruzain at 200 uM using Z-FR-AMC as substrate and measured at 12 sec interval for 5 mins by fluorimetric analysis relative to control. In outline:
as §1

For orientation: IC50 means the concentration needed to halve the response being measured. The inhibition is the relative decrease from the control value, in per cent.

Structures are written as SMILES. Active and inactive are the calls of the source. The rule behind the calls is not given here. Some results are limits rather than exact numbers.

Sequence of Cruzipain (Trypanosoma cruzi) (P25779 123-467 limits assumed): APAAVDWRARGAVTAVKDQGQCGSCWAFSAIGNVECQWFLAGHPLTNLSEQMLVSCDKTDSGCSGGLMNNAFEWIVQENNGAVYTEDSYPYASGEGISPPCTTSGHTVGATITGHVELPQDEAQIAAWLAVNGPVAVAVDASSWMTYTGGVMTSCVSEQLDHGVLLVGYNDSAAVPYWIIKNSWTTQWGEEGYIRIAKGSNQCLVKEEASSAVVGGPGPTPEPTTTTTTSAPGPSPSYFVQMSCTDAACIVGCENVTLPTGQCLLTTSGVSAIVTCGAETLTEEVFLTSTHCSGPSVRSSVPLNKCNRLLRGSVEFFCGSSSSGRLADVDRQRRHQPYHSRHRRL
Sequence of Cruzipain (P25779 whole entry): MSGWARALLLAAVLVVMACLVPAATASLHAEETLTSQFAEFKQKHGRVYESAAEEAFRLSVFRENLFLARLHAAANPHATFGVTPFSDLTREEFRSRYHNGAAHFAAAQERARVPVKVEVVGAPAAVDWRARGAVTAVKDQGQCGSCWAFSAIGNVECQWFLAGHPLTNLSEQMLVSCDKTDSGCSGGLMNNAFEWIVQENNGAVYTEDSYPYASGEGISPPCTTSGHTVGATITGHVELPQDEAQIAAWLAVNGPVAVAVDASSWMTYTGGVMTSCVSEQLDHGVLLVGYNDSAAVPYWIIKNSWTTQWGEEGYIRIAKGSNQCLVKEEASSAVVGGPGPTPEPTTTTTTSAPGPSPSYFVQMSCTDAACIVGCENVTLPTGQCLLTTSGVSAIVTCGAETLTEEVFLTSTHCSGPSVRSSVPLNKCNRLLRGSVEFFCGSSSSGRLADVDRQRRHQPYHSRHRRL

Turning to `CC/C(=N\Nc1nc(-c2ccccc2)cs1)c1cccc(Br)c1`, the figures for the IC50 in the data set on Trypanosoma cruzi [1] and at Cruzipain were 5.51 µM and 44.6 µM, respectively. For the same molecule, in data set [2], the inhibition was 80.7%. In addition, in [3], the selectivity ratio stood at 11.7. The MNTC at 24 h in data set [4] was determined as 64.7 µM.
As to `CC/C(=N\Nc1nc(-c2ccccc2)c(C)s1)c1cccc(Br)c1`, the IC50 in the data set with Trypanosoma cruzi [1] is 4.79 µM; at Cruzipain, 0.51 µM. For the same molecule, the inhibition in data set [2] was found to be 99.5%. For the same molecule, the selectivity ratio in data set [3] stood at 2.6. In [4], the MNTC at 24 h was 12.5 µM.
In the case of `CC/C(=N\Nc1nc(-c2ccc(OC)cc2)cs1)c1cccc(Br)c1`, in the data set on Trypanosoma cruzi [1], the concentration for half-maximal inhibition (IC50) was 3.84 µM. Further, the result with Trypanosoma cruzi [5], in the data set with Trypanosoma cruzi [6], in the data set with Trypanosoma cruzi [7], with Trypanosoma cruzi [8], in the data set with Trypanosoma cruzi [9] and in the data set on Trypanosoma cruzi [10] was Active. The result in the data set with Trypanosoma cruzi [11] and with Trypanosoma cruzi [12] was Active. Besides, the inhibition in data set [2] turned out to be 72%. Further, the selectivity ratio in data set [3] came out at 31.3. This molecule also came in with an MNTC at 24 h in data set [4] of 120 µM. Also, the Activity entry with Trypanosoma cruzi [13] was “Dose-dependent effect”.
In the case of `CC/C(=N\Nc1nc(-c2ccc(F)cc2)cs1)c1cccc(Br)c1`, the concentration for half-maximal inhibition (IC50) in the data set with Trypanosoma cruzi [1] came out at 146 µM; at Cruzipain, 16.5 µM. In [2], the inhibition amounted to 95.8%. In addition, the selectivity ratio in [3] is 0.8. In addition, the MNTC at 24 h in [4] was determined as 124 µM.
With `CC/C(=N\Nc1nc(-c2cccc([N+](=O)[O-])c2)cs1)c1cccc(Br)c1`, the IC50 in the data set on Trypanosoma cruzi [1] was found to be 15.1 µM; on Cruzipain, 14.6 µM. Also, the inhibition in data set [2] was determined as 85.3%. Besides, the selectivity ratio in data set [3] is 1.5. In [4], this molecule registered an MNTC at 24 h of 23.2 µM.
For the molecule `CC/C(=N\Nc1nc(-c2ccc(Cl)c(Cl)c2)cs1)c1cccc(Br)c1`, the IC50 in the data set with Trypanosoma cruzi [1] was found to be 130 µM; at Cruzipain, 11.3 µM. Besides, in [2], the inhibition is 86.8%. Besides, the selectivity ratio in data set [3] was 0.4. This molecule also yielded an MNTC at 24 h in data set [4] of 54.9 µM.
`CC/C(=N\Nc1nc(-c2ccc(-c3ccccc3)cc2)cs1)c1cccc(Br)c1`: the half-maximal inhibitory concentration (IC50) in the data set with Trypanosoma cruzi [1] is 3.35 µM. In addition, the inhibition in data set [2] was 18.1%. In addition, the selectivity ratio in [3] was over 64.5. Also, in data set [4], the MNTC at 24 h is over 216 µM.
On to `CC/C(=N\N=c1/scc(-c2ccccc2)n1-c1ccccc1)c1cccc(Br)c1`, for which the IC50 with Trypanosoma cruzi [1] was 53.1 µM. Further, the selectivity ratio in [3] was 0.9. Further, the MNTC at 24 h in data set [4] came to 50.8 µM.
In the case of `O=C(Cn1ccnc1[N+](=O)[O-])NCc1ccccc1` [BENZNIDAZOLE], the selectivity ratio in [3] came to 15.4.
As for `CC/C(=N\NC(N)=S)c1cccc(Br)c1`, the IC50 in the data set with Trypanosoma cruzi [1] was determined as 2.41 µM. This molecule came in with an MNTC at 24 h in [4] of 34.9 µM.
With `CC/C(=N\N=C(/S)NC)c1cccc(Br)c1`, the concentration for half-maximal inhibition (IC50) in the data set on Trypanosoma cruzi [1] is 36.3 µM. Also, the selectivity ratio in data set [3] was 0.9. Besides, in data set [4], the MNTC at 24 h was determined as 33.3 µM. Besides, in data set [14], the inhibition was 11.7%.
With `CC/C(=N\N=c1/scc(-c2ccc(OC)cc2)n1C)c1cccc(Br)c1`, in the data set on Trypanosoma cruzi [1], the half-inhibitory concentration (IC50) stood at 76.6 µM. In addition, the selectivity ratio in data set [3] amounted to 0.7. Further, the MNTC at 24 h in data set [4] stood at 58.1 µM. Moreover, the inhibition in data set [14] came out at 33.1%.
Consider `CC/C(=N\Nc1nc(-c2ccc3ccccc3c2)cs1)c1cccc(Br)c1`, for which the half-maximal inhibitory concentration (IC50) in the data set with Trypanosoma cruzi [1] came to 51 µM; at Cruzipain, 9.5 µM. Further, in data set [2], the inhibition was 88.2%. Also, the selectivity ratio in [3] was over 4.5. Besides, the MNTC at 24 h in data set [4] was over 229 µM.
For `CC/C(=N\Nc1nc(-c2ccc([N+](=O)[O-])cc2)cs1)c1cccc(Br)c1`, the half-inhibitory concentration (IC50) in the data set on Trypanosoma cruzi [1] was 60 µM. Also, the inhibition in data set [2] is 68.9%. Besides, the selectivity ratio in data set [3] was over 3.9. The MNTC at 24 h in data set [4] was over 232 µM.
Consider `CC/C(=N\Nc1nc(-c2ccc(C)cc2)cs1)c1cccc(Br)c1`, for which the results for the IC50 in the data set on Trypanosoma cruzi [1] and at Cruzipain were 16.6 µM and 19.2 µM, respectively. In addition, the inhibition in [2] was determined as 97.7%. Besides, in [3], the selectivity ratio is 7.5. In data set [4], the MNTC at 24 h came out at 125 µM.
Regarding `CC/C(=N\N=C(/S)Nc1ccccc1)c1cccc(Br)c1`, in the data set on Trypanosoma cruzi [1], the concentration for half-maximal inhibition (IC50) stood at 13.3 µM. Besides, the selectivity ratio in data set [3] stood at 10.4. The molecule further registered an MNTC at 24 h in data set [4] of 138 µM. The inhibition in data set [14] is 49.5%.
`CC/C(=N\Nc1nc(-c2ccc(Cl)cc2)cs1)c1cccc(Br)c1`: the half-inhibitory concentration (IC50) in the data set with Trypanosoma cruzi [1] came to 140 µM; on Cruzipain it was 32.7 µM. Further, in data set [2], the inhibition was 90.4%. Also, the selectivity ratio in data set [3] was 0.8. The MNTC at 24 h in data set [4] was 119 µM.
As for `CC/C(=N\Nc1nc(-c2ccc(Cl)cc2Cl)cs1)c1cccc(Br)c1`, the 50% inhibitory concentration (IC50) is 59.2 µM with Trypanosoma cruzi [1] and 15.1 µM on Cruzipain. Moreover, the inhibition in [2] worked out at 99.7%. Besides, the selectivity ratio in data set [3] amounted to 0.9. Also, the MNTC at 24 h in [4] came to 54.9 µM.
In the case of `CC/C(=N\Nc1nc(-c2ccc(Br)cc2)c(C)s1)c1cccc(Br)c1`, the IC50 in the data set with Trypanosoma cruzi [1] was 5.8 µM; on Cruzipain, 3.8 µM. Besides, in [2], the inhibition amounted to 100%. For the same molecule, the selectivity ratio in [3] was determined as 3.6. Further, the MNTC at 24 h in [4] amounted to 20.9 µM.
